# Assay results gathered from unrelated publications.
# Each line is one published result; the experiments were not run side by side.
# CDK9 with cyclin K: Cyclin-dependent kinase 9, with cyclin K (CDK9, Homo sapiens, UniProt P50750)
# CDK9: Cyclin-dependent kinase 9 (CDK9, Homo sapiens, UniProt P50750)
# CDK9 with cyclin T1: Cyclin-dependent kinase 9, with cyclin T1 (CDK9, Homo sapiens, UniProt P50750)
SMILES,target,observed,mode,technique,concentration,measurement,value
O=C(CSc1nc2nccnc2c(=O)n1CCc1ccccc1)Nc1nccs1,CDK9 with cyclin K,enzyme activity,inhibitor,,10 µM,inhibition,-8%
Nc1nc(Nc2ccc(S(N)(=O)=O)cc2)sc1C(=O)c1ccccc1[N+](=O)[O-],CDK9,enzyme activity,inhibitor,,0.1 µM,inhibition,90 to 93%
C[C@H](c1cccc(C#N)c1)n1cc(Cl)cc(C(N)=O)c1=N,CDK9,cell-free assay,,competition with immobilised ligand,1 µM,remaining binding,84%
COc1cccc2c(NCc3ccccc3)nc(-n3c(N)nc4ccccc43)nc12,CDK9,target engagement in cells,inhibitor,chemoproteomics,20 mM,inhibition,-14.5%
Cc1cc(-n2nc(Cc3cc(F)cc(C(F)(F)F)c3)nc2C)ccc1C(N)=O,CDK9,cell-free assay,,competition with immobilised ligand,1 µM,remaining binding,100%
O=C1NC(=O)c2cc(Nc3ccc(F)cc3)c(Nc3ccc(F)cc3)cc21,CDK9 with cyclin T1,cell-free assay,,,0.5 µM,remaining signal,95.4%
CCCOc1ccc(OC)c(F)c1C(=O)c1ccc(C(=O)N[C@@H]2CNC[C@H]2NC(=O)c2ccc3[nH]ncc3c2)cc1,CDK9 with cyclin T1,enzyme activity,inhibitor,,10 µM,remaining activity,101%
Cc1cnc(NC2CCOCC2)nc1-n1cnc(C(=O)NC(CN)c2cc(F)cc(Cl)c2)c1 (stereo not drawn),CDK9 with cyclin T1,enzyme activity,inhibitor,radiometric,1 µM,remaining activity,46%
Cc1ccc(Nc2nccc(N(C)c3ccc4c(C)n(C)nc4c3)n2)cc1S(N)(=O)=O,CDK9 with cyclin K,enzyme activity,inhibitor,,0.5 µM,remaining activity,92.7%
CNC(=O)c1cc(Oc2ccc(NC(=O)Nc3ccc(Cl)c(C(F)(F)F)c3)cc2)ccn1,CDK9 with cyclin T1,enzyme activity,inhibitor,,10 µM,inhibition,-6%
O=C1CCc2cc(Nc3cc(OC4CCOCC4)c([N+](=O)[O-])cc3Cl)ccc2N1,CDK9,cell-free assay,,competition with immobilised ligand,1 µM,remaining binding,97%
CN1CC(Oc2cnc(C#N)cc2-c2ccn3nc(NC(=O)C4CC4)cc3c2)C1,CDK9 with cyclin T1,enzyme activity,inhibitor,,1 µM,inhibition,-15%
Cc1ccc(NC(=O)c2ccc(CN3CCN(C)CC3)cc2)cc1Nc1nc(-c2cccnc2)cs1,CDK9 with cyclin K,cell-free assay,,,0.5 µM,remaining signal,109%
COc1cc(/C=C/C(=O)CC(=O)/C=C/c2ccc(O)c(OC)c2)ccc1O,CDK9 with cyclin T1,enzyme activity,inhibitor,,1 µM,activity vs control,88%
O=C1Nc2ccc(Cl)cc2C1=Cc1cc(Cl)c(O)c(Cl)c1,CDK9 with cyclin T1,cell-free assay,,,0.5 µM,remaining signal,95.2%
CCN(CC)CCNC(=O)c1c(C)[nH]c(/C=C2\C(=O)Nc3ccc(F)cc32)c1C,CDK9 with cyclin T1,enzyme activity,inhibitor,,0.3 µM,inhibition,-7%
COc1cc(-c2cc(-c3ccc(N4CCNCC4)cc3)cnc2C)cc(OC)c1OC,CDK9 with cyclin T1,enzyme activity,inhibitor,,0.1 µM,inhibition,3%
CCCCN(CCCC)C(=O)CN1C[C@@H](c2cc(OC)c3c(c2)OCO3)[C@H](C(=O)O)[C@H]1CC(C)(C)CCC,CDK9,cell-free assay,,competition with immobilised ligand,1 µM,remaining binding,100%
CN(C)C1CCN(CC#Cc2nn(C3CCCC3)c3nc(NCc4ccccc4)ncc23)C1 (stereo not drawn),CDK9 with cyclin T1,enzyme activity,inhibitor,FRET,10 µM,inhibition,-12%
c1ccc(N2CCN(Cc3nc4ccccc4[nH]3)CC2)nc1,CDK9,binding,,competition with immobilised ligand,1 µM,remaining binding,100%
CC(C)(C)c1nc2c(s1)c1nc(N)ncc1c1ccc(NS(=O)(=O)c3c(F)cccc3F)c(F)c12,CDK9 with cyclin K,enzyme activity,inhibitor,radiometric,1 µM,remaining activity,93%
